A value given as a limit tells only on which side of the number the result lay.

Experiment [1] concerns the target T1, Cannabinoid receptor 2 (Homo sapiens, UniProt P34972). In words: Displacement of [3H]CP-55940 from human CB2 receptor expressed in CHO cells. Type of experiment: cell-based. The gist of the method:
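CHO cells stably transfected with human CB2 receptor. Values are the mean of at least three independent experiments.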
A general note: Displacement assays read how much labelled ligand stays bound in the presence of the test substance.

The next experiment addresses Cannabinoid receptor 1 (Homo sapiens, UniProt P21554). Description: Displacement of [3H]CP-55940 from human CB1 receptor expressed in CHO cells. Type of experiment: cell-based. The gist of the method:
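CHO cells stably transfected with human CB1 receptor. Values are the mean of at least three independent experiments.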

The species named for the next experiment is Homo sapiens. Description: Selectivity ratio of Ki for human CB1 to Ki for human CB2.
Experiment [2] concerns the target T1, Cannabinoid receptor 2. In words: Inverse agonist activity at human CB2 receptor assessed as inhibition of forskolin-stimulated cAMP accumulation after 4 hrs. In kind it is functional. The method, boiled down: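 Functional human CB2 cAMP accumulation assay with the incubation extended to 4 h. Inverse agonism read out as pEC50. Values are the mean of at least three independent experiments.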
(In general: Cyclic AMP is a second messenger, typically raised through Gs and lowered through Gi signalling.)

Experiment [3] concerns the target T1, Cannabinoid receptor 2. Description: Inverse agonist activity at human CB2 receptor assessed as stimulation of cAMP accumulation after 20 mins.
For experiment [4], the target named is T1, Cannabinoid receptor 2. Description: Antagonist activity at human CB2 receptor assessed as inhibition of forskolin-stimulated cAMP accumulation in presence of JWH133. In kind it is functional. The note with it: read-out: pA2 (converted). The gist of the method:
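Human CB2 cAMP accumulation assay measuring dose-dependent antagonism of the CB2-selective agonist JWH133, expressed as pA2 ± error. Incubation was 20 min, or 4 h for some compounds. Based on at least three independent experiments.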

Sequence of Cannabinoid receptor 1 (P21554 whole entry): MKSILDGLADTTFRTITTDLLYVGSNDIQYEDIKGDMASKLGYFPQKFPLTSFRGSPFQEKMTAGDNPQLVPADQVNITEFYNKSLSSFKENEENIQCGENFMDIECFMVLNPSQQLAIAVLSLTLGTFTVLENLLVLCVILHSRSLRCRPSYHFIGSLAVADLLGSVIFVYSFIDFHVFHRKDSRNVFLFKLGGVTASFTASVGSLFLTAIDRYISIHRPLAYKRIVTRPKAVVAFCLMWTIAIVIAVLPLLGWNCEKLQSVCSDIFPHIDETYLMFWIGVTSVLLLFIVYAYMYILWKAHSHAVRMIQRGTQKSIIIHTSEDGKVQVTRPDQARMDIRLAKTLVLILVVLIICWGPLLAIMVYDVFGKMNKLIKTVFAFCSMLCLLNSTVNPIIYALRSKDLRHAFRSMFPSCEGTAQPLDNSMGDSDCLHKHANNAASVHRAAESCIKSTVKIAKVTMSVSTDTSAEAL
T1 sequence (P34972 whole entry): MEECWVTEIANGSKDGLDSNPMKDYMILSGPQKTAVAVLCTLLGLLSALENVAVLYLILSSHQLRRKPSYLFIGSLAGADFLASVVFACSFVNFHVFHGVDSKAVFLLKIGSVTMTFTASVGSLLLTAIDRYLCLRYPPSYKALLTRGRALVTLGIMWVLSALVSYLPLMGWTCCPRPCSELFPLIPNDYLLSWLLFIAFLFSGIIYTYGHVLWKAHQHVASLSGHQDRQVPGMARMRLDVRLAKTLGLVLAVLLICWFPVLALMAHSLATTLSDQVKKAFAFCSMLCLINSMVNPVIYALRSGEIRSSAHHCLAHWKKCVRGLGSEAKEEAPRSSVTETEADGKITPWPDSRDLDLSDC

On to `CCc1nc(C(=O)NC23CC4CC(CC(C4)C2)C3)cn1-c1ccccc1`, for which the values for the Ki at Cannabinoid receptor 2 [1] and on Cannabinoid receptor 1 were 12.7 nM and > 1000 nM, respectively. Besides, in the experiment listed under Homo sapiens, the Ratio was > 79. For the same molecule, the EC50 (usually the concentration giving half of the maximal effect) on Cannabinoid receptor 2 [2] was 6.31 nM; at Cannabinoid receptor 2 [3] it was 12.6 nM.

As for `Cc1nc(C(=O)NC2C3CC4CC(C3)CC2C4)c(C)n1-c1ccccc1` (stereo not drawn), the Ki (usually a measure of affinity in units of concentration, obtained from inhibition or displacement) on Cannabinoid receptor 2 [1] turned out to be 13.8 nM; at Cannabinoid receptor 1 it was 3010 nM. For the same molecule, the Ratio in the experiment filed under Homo sapiens stood at 218. In addition, the EC50 at Cannabinoid receptor 2 [3] was 6.31 nM.

Consider `CSc1c(C(=O)NC23CC4CC(CC(C4)C2)C3)nc(C)n1-c1ccccc1`, for which the Ki at Cannabinoid receptor 2 [1] was 10 nM; at Cannabinoid receptor 1, > 10000 nM. Moreover, in the experiment filed under Homo sapiens, the Ratio was > 1000. Besides, on Cannabinoid receptor 2 [3], the EC50 is 6.31 nM.

As to `Cc1nc(C(=O)NC23CC4CC(CC(C4)C2)C3)c(Br)n1-c1ccccc1`, the Ki at Cannabinoid receptor 2 [1] was 8.4 nM; at Cannabinoid receptor 1 it was > 10000 nM. Further, in the experiment listed under Homo sapiens, the Ratio was > 1190.

As to `CCc1nc(C(=O)NC23CC4CC(CC(C4)C2)C3)c(C)n1-c1ccccc1`, the Ki came out at 1.6 nM on Cannabinoid receptor 2 [1] and 4150 nM at Cannabinoid receptor 1. Further, the Ratio in the experiment listed under Homo sapiens is 2600. Also, at Cannabinoid receptor 2 [4], the Kb is 5.01 nM. Also, the concentration for a half-maximal effect (EC50) on Cannabinoid receptor 2 [3] was 1.58 nM.

As to `Cc1nc(C(=O)NC23CC4CC(CC(C4)C2)C3)c(C)n1-c1ccccc1`, the figures for the Ki on Cannabinoid receptor 2 [1] and at Cannabinoid receptor 1 were 2.7 nM and 4890 nM, respectively. Also, the Ratio in the experiment listed under Homo sapiens was 1810. The EC50 at Cannabinoid receptor 2 [2] and on Cannabinoid receptor 2 [3] was 0.794 nM in each case. The Kb on Cannabinoid receptor 2 [4] is 1.58 nM.

As to `C[C@H](NS(C)(=O)=O)c1ccc(S(=O)(=O)c2ccc(Cl)cc2S(=O)(=O)c2ccccc2F)cc1`, the Ki on Cannabinoid receptor 2 [1] was determined as 0.8 nM; on Cannabinoid receptor 1, 3540 nM. In addition, in the experiment filed under Homo sapiens, the Ratio was 4420. Also, the EC50 is 5.01 nM at Cannabinoid receptor 2 [2] and 7.94 nM at Cannabinoid receptor 2 [3]. Moreover, the Kb on Cannabinoid receptor 2 [4] is 1 nM.

Consider `Cc1nc(C(=O)NC2C3CC4CC(C3)C2C4)c(C)n1-c1ccccc1` (stereo not drawn), for which the Ki was 9.7 nM at Cannabinoid receptor 2 [1] and 5440 nM at Cannabinoid receptor 1. Also, the Ratio in the experiment listed under Homo sapiens is 561. Also, the EC50 at Cannabinoid receptor 2 [3] is 7.94 nM.

In the case of `O=C(NC12CC3CC(CC(C3)C1)C2)c1nc(Cl)n(-c2ccccc2)c1Cl`, the Ki is 50 nM at Cannabinoid receptor 2 [1] and > 1000 nM at Cannabinoid receptor 1. The Ratio in the experiment listed under Homo sapiens is > 20. On Cannabinoid receptor 2 [4], the Kb was 7.94 nM. Besides, the EC50 on Cannabinoid receptor 2 [3] was 79.4 nM.

As for `Cc1nc(C(=O)NCc2ccccc2C(F)(F)F)c(C)n1-c1ccccc1`, the Ki on Cannabinoid receptor 2 [1] is 3.5 nM; at Cannabinoid receptor 1, 1420 nM. Besides, in the experiment listed under Homo sapiens, the Ratio turned out to be 406. The EC50 at Cannabinoid receptor 2 [3] was 0.2 nM.

Take `CCc1c(C(=O)NC23CC4CC(CC(C4)C2)C3)nc(C)n1-c1ccccc1`: the Ki at Cannabinoid receptor 2 [1] was 1.03 nM; on Cannabinoid receptor 1, > 10000 nM. In addition, the Ratio in the experiment filed under Homo sapiens is > 9710. In addition, the EC50 is 0.251 nM at Cannabinoid receptor 2 [2] and 20 nM on Cannabinoid receptor 2 [3]. Moreover, the Kb at Cannabinoid receptor 2 [4] was 1 nM.

As to `CCCCCOc1c(OC)ccc2cc(C(=O)NCc3ccc4c(c3)OCO4)c(=O)[nH]c12`, the affinity on Cannabinoid receptor 1, expressed as Ki, was 3920 nM.

Consider `Cc1nc(C(=O)NC[C@H]2C[C@@H]3C[C@H](C2)C3(C)C)c(C)n1-c1ccccc1`, for which the Ki at Cannabinoid receptor 2 [1] is 20 nM; at Cannabinoid receptor 1, 3990 nM. Also, the Ratio in the experiment filed under Homo sapiens was 200. Further, the EC50 on Cannabinoid receptor 2 [3] was 31.6 nM.

`Cc1nc(C(=O)NC23CC4CC(CC(C4)C2)C3)c(Cl)n1-c1ccccc1`: the figures for the Ki on Cannabinoid receptor 2 [1] and on Cannabinoid receptor 1 were 23.8 nM and > 10000 nM, respectively. For the same molecule, the Ratio in the experiment listed under Homo sapiens is > 420. Besides, the EC50 at Cannabinoid receptor 2 [3] was 63.1 nM.

For the molecule `CCCCc1c(C(=O)NC23CC4CC(CC(C4)C2)C3)nc(C)n1-c1ccccc1`, the Ki at Cannabinoid receptor 2 [1] turned out to be 9.8 nM; on Cannabinoid receptor 1 it was 2000 nM. In the experiment filed under Homo sapiens, the Ratio is > 102. The EC50 on Cannabinoid receptor 2 [3] is 5.01 nM.

Regarding `Cc1nc(C(=O)NC23CC4CC(CC(C4)C2)C3)c(C)n1C1CCCCC1`, the Ki is 20 nM at Cannabinoid receptor 2 [1] and > 10000 nM at Cannabinoid receptor 1. In addition, in the experiment listed under Homo sapiens, the Ratio is > 500. In addition, the EC50 on Cannabinoid receptor 2 [3] was 126 nM.

In the case of `Cc1c(C(=O)NC[C@H]2C[C@@H]3C[C@H](C2)C3(C)C)ncn1-c1ccccc1`, the figures for the Ki on Cannabinoid receptor 2 [1] and on Cannabinoid receptor 1 were 175 nM and > 10000 nM, respectively. In the experiment filed under Homo sapiens, the Ratio is > 57. For the same molecule, the EC50 on Cannabinoid receptor 2 [3] was 158 nM.

(Values after ChEMBL document CHEMBL1158524, “Synthesis and SAR of novel imidazoles as potent and selective cannabinoid CB2 receptor antagonists with high binding efficiencies” (Bioorg Med Chem Lett, 2010).)
